Rows were chosen to be rich in hits. Some 4% of all compounds tested hit in one or more screens of this group.
KCNQ1 inh = inhibitors of human KCNQ1 channel, primary screen, cell-based, thallium flux, high-throughput; Potassium voltage-gated channel subfamily KQT member 1 (Homo sapiens), P51787; CHO-K1 KCNQ1, FluxOR thallium flux fluorescence; hits give high values; B-score at 10 µM; hit rate 1.3% among 310,000; AID 2642, 2010;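 active = compounds whose thallium flux B-score, printed positive for inhibition, exceeds three library SD while starting fluorescence stays within three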;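 note: channel opened by potassium depolarization with thallium stimulus after 20 min compound exposure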
PHOSPHO1 block = PubChem AID 1565; recombinant PHOSPHO1, absorbance phosphatase assay; hit rate 1.1% among 290,000; Phosphoethanolamine/phosphocholine phosphatase (Homo sapiens), Q8TCT1; inhibition, % at 13.3 µM; in the data active = inhibition above about 60%
KCNQ1 act = potentiators or activators of KCNQ1 channel, primary screen, cell-based, thallium flux, high-throughput. Potassium voltage-gated channel subfamily KQT member 1 (Homo sapiens), P51787. CHO-K1 KCNQ1, thallium flux FluxOR fluorescence; hits give high values. AID 2648, 2010. B-score at 10 µM. hit rate 0.35% among 310,000;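 active = fluorescence ratio B-score, a plate-corrected score, at least three library SD, with initial intensity B-score within 5 SD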
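Assay system: CHO-K1 cells stably expressing KCNQ1. Medium: assay buffer for compound exposure, DMSO matched across wells. Timing: 37 °C overnight plating, 90-min dark dye load, 20-min compound pretreatment. Signal: kinetic FluxOR fluorescence, 10 s baseline plus 110 s post-stimulus.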
KCNK9 block = KCNK9 potassium channel inhibitors, primary screen, HEK293 cells, thallium flux; Potassium channel subfamily K member 9 (Homo sapiens), Q9NPC2; FluxOR thallium flux fluorescence; hits give low values; B-score at 10 µM; hit rate 1.2% among 310,000; AID 488922, 2010;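 active = ratio B-score over 3 SD below the library mean, with starting fluorescence within 5 SD of its mean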;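 note: negative B-score means less thallium flux so channel inhibition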
KCNK3 block = human KCNK3 channel inhibitors, primary screen, CHO cells, FluxOR thallium flux, B-score. Potassium channel subfamily K member 3 (Homo sapiens), O14649. FluxOR fluorescence; hits give low values. AID 602410, 2012. hit rate 0.84% among 340,000. B-score at 10 µM;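 active = B-score under library mean minus 4 SD, starting fluorescence ratio at most library mean plus 5 SD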;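 note: more negative B-score means stronger inhibition of thallium flux through KCNK3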
hERG protect = hERG rescue from dofetilide block, primary screen, cell-based, CHO-hERG, FluxOR thallium flux, dofetilide IC70. Voltage-gated inwardly rectifying potassium channel KCNH2 (Homo sapiens), Q12809. dofetilide IC70 present. hit rate 0.51% among 310,000. activation (rescue from dofetilide block), less the hit threshold, % at 10 µM. AID 1511, 2009;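 active = activation above the mean of controls blocked by dofetilide plus 5 SD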;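 note: thallium influx through hERG after potassium depolarization seen as dye fluorescence rise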
Target sequence (Q12809 whole entry, looked up): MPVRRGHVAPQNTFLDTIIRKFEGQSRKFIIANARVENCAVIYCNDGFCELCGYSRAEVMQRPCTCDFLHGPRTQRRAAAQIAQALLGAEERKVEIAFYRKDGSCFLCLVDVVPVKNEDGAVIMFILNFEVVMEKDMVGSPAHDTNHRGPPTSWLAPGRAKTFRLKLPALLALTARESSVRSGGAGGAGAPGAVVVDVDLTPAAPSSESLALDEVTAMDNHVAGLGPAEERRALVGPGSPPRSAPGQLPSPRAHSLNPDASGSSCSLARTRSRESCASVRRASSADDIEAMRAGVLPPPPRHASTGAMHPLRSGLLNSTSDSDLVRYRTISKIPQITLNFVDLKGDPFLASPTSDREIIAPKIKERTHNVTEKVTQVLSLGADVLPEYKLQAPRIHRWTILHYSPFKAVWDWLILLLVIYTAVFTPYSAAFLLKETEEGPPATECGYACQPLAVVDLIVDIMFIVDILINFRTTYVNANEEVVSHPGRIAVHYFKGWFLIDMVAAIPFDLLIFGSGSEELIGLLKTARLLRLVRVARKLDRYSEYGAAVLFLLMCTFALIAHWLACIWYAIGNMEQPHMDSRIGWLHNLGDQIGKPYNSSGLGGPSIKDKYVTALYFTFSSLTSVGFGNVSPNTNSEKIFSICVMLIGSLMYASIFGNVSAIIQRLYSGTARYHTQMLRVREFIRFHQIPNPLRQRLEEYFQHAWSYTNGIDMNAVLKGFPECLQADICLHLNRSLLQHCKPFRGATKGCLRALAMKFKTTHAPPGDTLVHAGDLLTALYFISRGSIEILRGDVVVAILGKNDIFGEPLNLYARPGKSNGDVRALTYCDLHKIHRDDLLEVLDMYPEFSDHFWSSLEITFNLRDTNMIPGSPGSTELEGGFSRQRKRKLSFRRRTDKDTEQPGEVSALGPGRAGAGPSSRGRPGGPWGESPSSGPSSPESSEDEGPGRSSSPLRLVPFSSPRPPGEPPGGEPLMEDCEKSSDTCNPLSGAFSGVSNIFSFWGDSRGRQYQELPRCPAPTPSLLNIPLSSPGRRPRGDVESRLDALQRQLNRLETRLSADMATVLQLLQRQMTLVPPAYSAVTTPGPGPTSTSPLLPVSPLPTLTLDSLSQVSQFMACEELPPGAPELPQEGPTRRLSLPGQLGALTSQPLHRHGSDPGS
The depositor's hits bear a star; i = inactive; . = not tested or not shown.

SMILES	KCNQ1 inh	PHOSPHO1 block	KCNQ1 act	KCNK9 block	KCNK3 block	hERG protect
COc1ccc(C2c3ccc(O)cc3Oc3ncn4nc(-c5ccccn5)nc4c32)cc1OC (centres undefined)	i	24	i	i	i	-15
CN(CC(=O)N1CCCCCC1)S(=O)(=O)c1cccc2cccnc12	i	-4	i	i	i	-5
OCc1nc2ccccc2n1Cc1ccc(Cl)cc1	i	-28	i	i	i	-1
Cc1cc(C(=O)CSc2nnc(N)s2)c(C)n1Cc1cccs1	i	-11	i	i	i	-9
O=C(NC1CC1)C1CCN(C(=O)c2ccc(Cl)cc2)CC1	i	22	i	i	i	-5
CC(=O)C[C@H]1c2cc(C(F)(F)F)ccc2S(=O)(=O)N1C1CCCCC1	i	.	10*	i	i	-2
CCOC(=O)C1CCN(c2cc3c(cc2NC(=O)c2ccc(OC)c(OC)c2)n(C)c(=O)n3C)CC1	i	22	i	-6.8*	i	-7
CCCN1CCC(NC(=S)Nc2cccc(Cl)c2Cl)CC1	i	18	13*	i	i	-18
CN(C)CCCN(C(=O)c1cc(-c2cccs2)nc2ccccc12)c1nc2c(F)cccc2s1	6*	8	i	i	i	-29
CC1CCN(C(=S)c2cn(Cc3ccccc3F)c3ccccc23)CC1	i	11	i	-6.6*	i	-13
CCCCCCN1C=C/C(=C\C=C(C#N)C#N)c2ccccc21	i	-1	i	-7.2*	i	-12
COC(=O)c1ccc(C)c(NC(=S)NCc2ccc(Cl)cc2)c1	i	-11	i	i	i	-3
COc1ccccc1N1CCN(C(=O)CN2C(=O)C3CCCCC3C2=O)CC1 (centres undefined)	i	49	i	i	i	-2
Cc1nc(-c2nnc(SCC(=O)Nc3ccc(Cl)cc3)n2C)cs1	i	32	i	i	i	-5
Cc1cccc(Cn2c(C(=O)OC(C)C)cc3c2ccn3C)c1	6*	4	i	i	i	-17
O=c1c2ccccc2nc(N/N=C/c2ccc(O)cc2)n1O	i	88*	i	i	i	-10
CCCCCC1(C)NC(=S)N(c2ccccc2)N1 (centres undefined)	i	28	i	i	i	-7
Cn1ccnc1Sc1nc2ccccc2nc1NS(=O)(=O)c1ccccc1	i	73*	i	i	i	-11
CN1C(=O)C(c2ccccc2[N+](=O)[O-])C(=O)c2ccccc21 (centres undefined)	i	27	i	i	i	-1
CCOc1cc(CNCCO)cc(Br)c1OCc1ccc(Cl)cc1Cl	i	3	i	-7.8*	i	-17
Cc1nn(-c2ccccn2)c2c1C(c1c(F)cccc1Cl)C1=C(N2)c2ccccc2C1=O (centres undefined)	i	0	i	-6.9*	.	-10
O=C(CSc1ccc2ccccc2n1)Nc1nsc(-c2ccc(Cl)cc2)n1	i	1	i	i	i	-5
CCC(=O)N1c2ccc(S(=O)(=O)N3CCN(c4ccccc4Cl)CC3)cc2CC1C (centres undefined)	i	23	i	i	i	-11
Cc1ccc(C(C)C)c(OCc2n[nH]c(=S)o2)c1	i	-38	8*	i	i	-2
